Data taken from ChEMBL document CHEMBL1128416, “Synthesis and evaluation of 6,7-dihydroxy-2,3,4,8,9,13b-hexahydro-1H- benzo[6,7]cyclohepta[1,2,3-ef][3]benzazepine, 6,7-dihydroxy- 1,2,3,4,8,12b-hexahydroanthr[10,4a,4-cd]azepine, and 10-(aminomethyl)-9,10- dihydro-1,2-dihydroxyanthracene as conformationally restricted analogs of …” (J Med Chem, 1995).

What was measured:
Details in all cases: Striatum; Membrane
[1] = target: D(1A) dopamine receptor (Rattus norvegicus) (UniProt P18901); test: Binding affinity to the dopamine receptor D1 by displacing [3H]-SCH- 23390 radio-ligand in rat striatal membranes by using radioligand competition assay.; assay type: cell membranes
Procedure, shortened: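 Striata from male Sprague-Dawley rats (200–400 g), fresh or stored at -70 °C. Homogenized in ice-cold 50 mM HEPES with 4.0 mM MgCl2, pH 7.4, washed twice by centrifugation at 27000g, and resuspended at ~2.0 mg wet weight/mL. Membranes were incubated with 0.3 nM [3H]SCH 23390 and increasing test concentrations for 15 min at 37 °C. Nonspecific binding defined with 1 μM SCH 23390. Filtered, scintillation counted, IC50 derived.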

[2] = target: D(2) dopamine receptor (Rattus norvegicus) (UniProt P61169); test: Binding affinity towards Dopamine receptor D2 by displacing [3H]spiperone radio-ligand in rat striatal membranes by using radioligand competition assay.; assay type: cell membranes
Procedure, shortened: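 Same rat striatal membrane preparation as the D1 assay: HEPES/MgCl2 buffer, pH 7.4, 37 °C incubation, filtration and scintillation counting. [3H]spiperone was the radioligand, competed with increasing test concentrations. IC50 derived from the displacement data.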

[3] = target: D(1A) dopamine receptor (Rattus norvegicus) (UniProt P18901)

Chain of D(1A) dopamine receptor (Rattus norvegicus) (P18901 whole entry): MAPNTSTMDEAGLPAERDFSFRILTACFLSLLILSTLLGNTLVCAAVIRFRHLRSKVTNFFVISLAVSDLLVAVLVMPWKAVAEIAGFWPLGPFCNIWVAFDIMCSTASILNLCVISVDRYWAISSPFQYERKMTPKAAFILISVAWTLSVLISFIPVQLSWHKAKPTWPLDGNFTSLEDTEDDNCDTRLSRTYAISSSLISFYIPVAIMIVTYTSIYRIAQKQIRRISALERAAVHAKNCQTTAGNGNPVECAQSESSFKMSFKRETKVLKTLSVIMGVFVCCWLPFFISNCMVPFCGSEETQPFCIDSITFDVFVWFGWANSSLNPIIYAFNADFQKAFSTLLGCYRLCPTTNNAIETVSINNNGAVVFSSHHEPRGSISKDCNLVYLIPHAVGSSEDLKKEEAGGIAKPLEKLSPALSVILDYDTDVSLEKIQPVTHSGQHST
Chain of D(2) dopamine receptor (Rattus norvegicus) (P61169 whole entry): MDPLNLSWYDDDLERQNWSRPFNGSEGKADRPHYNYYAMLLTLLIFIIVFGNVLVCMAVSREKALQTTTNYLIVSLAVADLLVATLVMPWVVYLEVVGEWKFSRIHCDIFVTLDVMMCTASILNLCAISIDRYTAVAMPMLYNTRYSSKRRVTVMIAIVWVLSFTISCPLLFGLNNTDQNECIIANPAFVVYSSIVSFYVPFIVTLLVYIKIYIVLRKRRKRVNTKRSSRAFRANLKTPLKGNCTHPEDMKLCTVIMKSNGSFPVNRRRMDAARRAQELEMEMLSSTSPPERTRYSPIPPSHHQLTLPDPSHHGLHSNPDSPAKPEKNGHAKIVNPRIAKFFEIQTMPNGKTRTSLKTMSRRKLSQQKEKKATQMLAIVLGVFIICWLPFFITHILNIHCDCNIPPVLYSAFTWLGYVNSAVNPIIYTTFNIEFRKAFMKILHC

Structure (SMILES) | K0.5 [1] [nM] | K0.5 [2] [nM] | K0.5 [3] [nM]
Oc1cc2c3c(c1O)CCc1ccccc1C3CNCC2 (stereo not given) | 372 | 2150 | 
NCC1c2ccccc2Cc2c1ccc(O)c2O (stereo not given) | > 2500 | > 2500 | 
Oc1cc2c(cc1O)[C@H]1c3ccccc3CN[C@@H]1CC2 |  | 29 | 2.4
Oc1cc2c(cc1O)[C@@H](c1ccccc1)CNCC2 | 11.1 | 1870 | 
Oc1cc2c3c(c1O)Cc1ccccc1C3CNCC2 (stereo not given) | 590 | 1250 | 
